The source made the active and inactive calls. No cut-off for these calls is given here.
Assays:
[1] = Inhibition of deubiquitinase in HEK293T cells expressing N-terminal HA-tagged ubiquitin assessed as stabilization of HMW-Ub proteins after 2 hrs by Western blot analysis; assay type: cell-based, Homo sapiens
[2] = Inhibition of deubiquitinase in COS1 cells expressing N-terminal HA-tagged ubiquitin assessed as stabilization of HMW-Ub proteins by Western blot analysis; assay type: cell-based, Chlorocebus aethiops
How it was run: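 HMW-Ub decomposition followed in lysates of Cos-1 cells expressing HA-Ub; EC50 from inhibition of HMW-Ub loss; mean ± s.e.m. of at least 3 independent experiments.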

[3] = Inhibition of deubiquitinase in HEK293T cells assessed as stabilization of K48-linked HMW-Ub protein by Western blot analysis; assay type: cell-based, Homo sapiens
[4] = biological target: Ubiquitin carboxyl-terminal hydrolase 7 (Homo sapiens) (UniProt Q93009); experiment: Inhibition of recombinant His6-tagged USP7 catalytic domain (unknown origin) assessed as association constant using Ub-AMC as substrate by fluorescence assay
Sequence of Ubiquitin carboxyl-terminal hydrolase 7 (Homo sapiens) (Q93009 whole entry, looked up, the tested form may be a part): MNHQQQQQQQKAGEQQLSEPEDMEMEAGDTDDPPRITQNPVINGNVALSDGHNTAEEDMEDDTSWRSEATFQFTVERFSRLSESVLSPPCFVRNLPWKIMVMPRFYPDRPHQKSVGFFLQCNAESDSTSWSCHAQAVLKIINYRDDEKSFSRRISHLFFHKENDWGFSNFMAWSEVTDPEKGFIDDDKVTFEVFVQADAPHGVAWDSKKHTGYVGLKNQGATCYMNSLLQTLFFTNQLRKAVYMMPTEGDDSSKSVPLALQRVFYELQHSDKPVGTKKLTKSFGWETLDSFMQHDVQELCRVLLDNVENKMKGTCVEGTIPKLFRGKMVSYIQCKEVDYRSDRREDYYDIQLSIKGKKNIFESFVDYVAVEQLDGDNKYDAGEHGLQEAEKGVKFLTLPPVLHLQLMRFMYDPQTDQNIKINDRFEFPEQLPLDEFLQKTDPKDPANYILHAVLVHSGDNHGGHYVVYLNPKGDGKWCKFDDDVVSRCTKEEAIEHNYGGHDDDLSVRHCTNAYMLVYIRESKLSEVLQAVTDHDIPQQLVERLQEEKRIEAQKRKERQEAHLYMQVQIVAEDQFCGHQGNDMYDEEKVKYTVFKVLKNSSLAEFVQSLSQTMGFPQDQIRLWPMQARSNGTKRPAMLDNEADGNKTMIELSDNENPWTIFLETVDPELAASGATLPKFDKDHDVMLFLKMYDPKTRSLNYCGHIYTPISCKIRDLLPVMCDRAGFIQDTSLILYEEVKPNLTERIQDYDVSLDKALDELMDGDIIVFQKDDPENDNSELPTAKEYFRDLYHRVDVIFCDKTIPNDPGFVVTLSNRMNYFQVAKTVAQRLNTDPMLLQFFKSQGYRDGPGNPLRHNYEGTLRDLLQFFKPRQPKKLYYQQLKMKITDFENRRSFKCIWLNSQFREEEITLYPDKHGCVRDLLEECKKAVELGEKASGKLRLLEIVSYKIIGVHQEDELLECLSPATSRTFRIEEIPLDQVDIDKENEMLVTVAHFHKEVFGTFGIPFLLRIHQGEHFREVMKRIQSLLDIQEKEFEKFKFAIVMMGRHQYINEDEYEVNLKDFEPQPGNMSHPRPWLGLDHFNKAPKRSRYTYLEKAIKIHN

[5] = biological target: Ubiquitin carboxyl-terminal hydrolase 9X (Homo sapiens) (UniProt Q93008); experiment: Inhibition of recombinant His6-tagged USP9x catalytic domain (unknown origin) assessed as association constant using Ub-AMC as substrate by fluorescence assay
Sequence of Ubiquitin carboxyl-terminal hydrolase 9X (Homo sapiens) (Q93008 whole entry, the tested form may be a part): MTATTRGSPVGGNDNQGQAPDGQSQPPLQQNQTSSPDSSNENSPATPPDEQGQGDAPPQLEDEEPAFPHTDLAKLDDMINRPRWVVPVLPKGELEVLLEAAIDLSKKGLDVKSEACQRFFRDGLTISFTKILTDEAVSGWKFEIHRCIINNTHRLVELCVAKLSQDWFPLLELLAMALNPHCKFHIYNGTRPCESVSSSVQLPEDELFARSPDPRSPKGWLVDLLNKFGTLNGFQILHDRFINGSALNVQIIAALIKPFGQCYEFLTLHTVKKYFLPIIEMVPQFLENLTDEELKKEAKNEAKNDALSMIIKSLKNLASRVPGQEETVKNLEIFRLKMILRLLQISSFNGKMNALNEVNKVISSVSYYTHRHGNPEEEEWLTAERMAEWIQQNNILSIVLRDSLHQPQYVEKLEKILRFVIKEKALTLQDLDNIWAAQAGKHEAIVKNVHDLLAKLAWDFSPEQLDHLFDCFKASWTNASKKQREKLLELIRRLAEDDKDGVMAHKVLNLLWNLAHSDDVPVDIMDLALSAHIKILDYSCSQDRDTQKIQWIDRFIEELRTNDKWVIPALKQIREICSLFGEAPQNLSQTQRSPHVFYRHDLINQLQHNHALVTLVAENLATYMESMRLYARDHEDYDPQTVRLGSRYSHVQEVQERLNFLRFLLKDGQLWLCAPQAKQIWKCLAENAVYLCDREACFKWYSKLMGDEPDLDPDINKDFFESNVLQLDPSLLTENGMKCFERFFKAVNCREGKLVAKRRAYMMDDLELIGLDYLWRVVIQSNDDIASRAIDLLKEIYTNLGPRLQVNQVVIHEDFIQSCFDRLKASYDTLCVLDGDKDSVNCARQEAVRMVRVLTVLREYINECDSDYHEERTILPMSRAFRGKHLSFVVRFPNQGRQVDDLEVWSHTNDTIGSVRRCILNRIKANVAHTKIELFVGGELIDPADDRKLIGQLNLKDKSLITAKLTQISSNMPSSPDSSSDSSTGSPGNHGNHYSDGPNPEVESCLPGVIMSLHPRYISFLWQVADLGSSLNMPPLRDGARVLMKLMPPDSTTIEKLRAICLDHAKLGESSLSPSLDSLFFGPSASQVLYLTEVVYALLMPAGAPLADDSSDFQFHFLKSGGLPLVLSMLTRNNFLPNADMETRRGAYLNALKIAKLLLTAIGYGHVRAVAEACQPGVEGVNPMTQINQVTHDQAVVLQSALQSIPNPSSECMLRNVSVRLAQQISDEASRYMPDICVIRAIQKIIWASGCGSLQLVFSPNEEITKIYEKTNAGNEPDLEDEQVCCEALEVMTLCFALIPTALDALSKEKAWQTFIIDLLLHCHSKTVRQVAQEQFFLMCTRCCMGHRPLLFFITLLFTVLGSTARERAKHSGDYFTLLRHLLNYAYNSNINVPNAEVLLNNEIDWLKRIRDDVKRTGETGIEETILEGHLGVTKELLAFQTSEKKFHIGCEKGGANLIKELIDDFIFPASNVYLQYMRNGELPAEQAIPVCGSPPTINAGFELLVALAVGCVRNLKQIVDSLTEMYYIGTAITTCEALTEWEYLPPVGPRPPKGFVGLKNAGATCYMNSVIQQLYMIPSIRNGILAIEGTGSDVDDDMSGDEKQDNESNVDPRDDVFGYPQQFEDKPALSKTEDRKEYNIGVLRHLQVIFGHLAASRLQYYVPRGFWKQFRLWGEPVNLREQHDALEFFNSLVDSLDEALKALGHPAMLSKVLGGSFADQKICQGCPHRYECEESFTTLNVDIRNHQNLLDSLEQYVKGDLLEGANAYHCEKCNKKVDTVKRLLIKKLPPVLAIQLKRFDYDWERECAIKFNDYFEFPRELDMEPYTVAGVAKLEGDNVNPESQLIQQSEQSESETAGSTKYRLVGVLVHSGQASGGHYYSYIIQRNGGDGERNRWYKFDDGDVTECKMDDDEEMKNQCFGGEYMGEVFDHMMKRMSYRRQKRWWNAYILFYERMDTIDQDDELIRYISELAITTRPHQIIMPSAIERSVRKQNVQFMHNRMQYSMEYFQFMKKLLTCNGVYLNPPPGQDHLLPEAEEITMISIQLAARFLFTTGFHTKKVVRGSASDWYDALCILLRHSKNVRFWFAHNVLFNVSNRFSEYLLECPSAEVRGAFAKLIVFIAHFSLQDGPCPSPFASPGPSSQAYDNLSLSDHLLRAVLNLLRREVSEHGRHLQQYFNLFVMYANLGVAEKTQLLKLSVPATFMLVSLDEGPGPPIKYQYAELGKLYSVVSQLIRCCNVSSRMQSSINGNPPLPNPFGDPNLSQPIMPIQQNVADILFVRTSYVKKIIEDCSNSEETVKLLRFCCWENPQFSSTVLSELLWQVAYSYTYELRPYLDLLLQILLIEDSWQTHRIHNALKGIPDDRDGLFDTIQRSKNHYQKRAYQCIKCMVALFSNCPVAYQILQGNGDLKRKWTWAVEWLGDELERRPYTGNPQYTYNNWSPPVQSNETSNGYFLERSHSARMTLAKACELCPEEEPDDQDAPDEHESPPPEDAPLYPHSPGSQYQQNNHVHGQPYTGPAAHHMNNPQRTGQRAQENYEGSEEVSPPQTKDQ

Papain (Carica papaya) = biological target: T1, Papain (Carica papaya) (UniProt P00784); experiment: Inhibition of papaya papain at 100 uM using Z-Arg-AMC as substrate preincubated for 30 mins followed by substrate addition by fluorescence assay
T1 sequence (whole entry): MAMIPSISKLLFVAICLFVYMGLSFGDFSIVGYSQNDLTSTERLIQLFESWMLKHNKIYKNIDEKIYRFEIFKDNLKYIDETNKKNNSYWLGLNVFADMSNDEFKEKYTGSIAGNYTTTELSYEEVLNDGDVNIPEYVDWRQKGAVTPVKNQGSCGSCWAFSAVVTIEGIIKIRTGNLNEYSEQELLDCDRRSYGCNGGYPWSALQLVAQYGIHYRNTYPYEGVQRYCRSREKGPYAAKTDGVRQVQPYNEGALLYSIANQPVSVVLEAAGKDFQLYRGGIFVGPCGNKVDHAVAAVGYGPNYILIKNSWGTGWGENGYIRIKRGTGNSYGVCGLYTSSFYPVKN
How it was run: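 Enzyme (papain or ficin) preincubated 30 min with inhibitor at 100 μM, then Z-Arg-AMC substrate added at 300 μM; AMC release followed.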

[6] = biological target: Sentrin-specific protease 6 (Homo sapiens) (UniProt Q9GZR1); experiment: Inhibition of recombinant His6-tagged SENP6 catalytic domain (628 to 1112 residues) (unknown origin) at 1 to 25 uM using SUMO2-modified RanGap1 as substrate preincubated for 30 mins followed by substrate addition and measured after 10 mins by Western blot analysis
Sequence of Sentrin-specific protease 6 (Homo sapiens) (Q9GZR1 whole entry, the tested form may be a part): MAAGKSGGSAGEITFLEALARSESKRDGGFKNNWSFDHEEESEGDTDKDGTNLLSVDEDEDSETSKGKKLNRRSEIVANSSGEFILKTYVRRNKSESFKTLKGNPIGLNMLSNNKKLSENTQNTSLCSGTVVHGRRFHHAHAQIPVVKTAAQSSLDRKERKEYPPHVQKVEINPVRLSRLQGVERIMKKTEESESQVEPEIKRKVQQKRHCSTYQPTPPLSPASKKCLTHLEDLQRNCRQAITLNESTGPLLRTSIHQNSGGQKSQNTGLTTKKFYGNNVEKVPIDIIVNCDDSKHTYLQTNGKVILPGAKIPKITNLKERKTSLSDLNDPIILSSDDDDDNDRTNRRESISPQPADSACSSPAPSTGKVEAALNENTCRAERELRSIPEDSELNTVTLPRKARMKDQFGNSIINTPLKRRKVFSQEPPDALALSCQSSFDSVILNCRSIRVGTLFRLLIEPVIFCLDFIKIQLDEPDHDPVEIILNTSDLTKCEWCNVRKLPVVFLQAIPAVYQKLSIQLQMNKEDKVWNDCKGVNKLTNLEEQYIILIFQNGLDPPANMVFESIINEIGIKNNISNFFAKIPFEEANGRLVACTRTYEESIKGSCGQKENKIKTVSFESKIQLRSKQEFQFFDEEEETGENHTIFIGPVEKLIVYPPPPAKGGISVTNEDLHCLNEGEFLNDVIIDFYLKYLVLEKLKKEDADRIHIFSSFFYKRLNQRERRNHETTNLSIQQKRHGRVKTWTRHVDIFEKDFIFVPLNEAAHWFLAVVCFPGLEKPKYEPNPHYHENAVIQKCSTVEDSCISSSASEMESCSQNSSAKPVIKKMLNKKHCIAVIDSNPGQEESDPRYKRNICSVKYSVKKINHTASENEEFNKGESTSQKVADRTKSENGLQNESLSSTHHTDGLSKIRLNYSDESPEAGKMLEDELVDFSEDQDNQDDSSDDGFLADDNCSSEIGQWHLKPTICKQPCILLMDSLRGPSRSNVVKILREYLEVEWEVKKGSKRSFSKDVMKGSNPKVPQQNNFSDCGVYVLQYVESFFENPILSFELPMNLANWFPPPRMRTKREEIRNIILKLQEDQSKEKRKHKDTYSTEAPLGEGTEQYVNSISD
How it was run: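 His6-SENP6 catalytic domain (aa 628-1112, 200 nM) treated with inhibitor 30 min at room temperature; SUMOylated His6-RanGap1 (aa 418-588, 3 μM) then added for 10 min at 37 °C; quenched in Laemmli buffer, SDS-PAGE, anti-His6 immunoblot.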

[7] = biological target: 26S proteasome (Homo sapiens) (UniProt Q99460+P49721+P20618+P28074+P28062+P28065+P28072+O00487+P25786+P25787+P25788+P25789+P28066+P60900+O14818+Q8TAA3+P40306+A5LHX3+P49720+P28070+Q99436+Q16186+P35998+P62191+P43686+P62333+P17980+P62195+Q13200+O43242+O00232+O00231+Q15008+P51665+Q9UNM6+P55036+P48556+P60896); experiment: Inhibition of 26S proteasome in HEK293T cells expressing GFP-fused Ub G76V mutant assessed as increase in GFP fluorescence; assay type: cell-based
How it was run: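 HEK 293T cells expressing G76V Ub-GFP, a fusion uncleavable by DUBs that reports ubiquitin-proteasome flux, treated with compound. GFP fluorescence was the read-out, with bortezomib as proteasome-inhibitor reference.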

K562 = experiment: Inhibition of deubiquitinase in human K562 cells assessed as accumulation of K48-linked HMW-Ub protein at 50 uM measured after 2 hrs by Western blot analysis; assay type: cell-based
How it was run: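 K562 cells exposed to compound at 50 μM for 2 h; K48-linked ubiquitin accumulation read by immunoblotting.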

[8] = biological target: Ubiquitin carboxyl-terminal hydrolase 9X (Homo sapiens) (UniProt Q93008); experiment: Inhibition of USP9x in human K562 cells assessed as decrease in Bcr-Abl expression at 50 uM measured after 2 hrs by Western blot analysis; assay type: cell-based
How it was run: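 K562 cells treated with 50 μM compound for 2 h. Lysates were sonicated in SDS, and Bcr-Abl was immunoblotted with anti-Abl antibody.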

Ficin (Ficus carica) = experiment: Inhibition of fig ficin at 100 uM using Z-Arg-AMC as substrate preincubated for 30 mins followed by substrate addition by fluorescence assay
Homo sapiens [9] = species: Homo sapiens; experiment: Inhibition of deubiquitinase in HEK293T cells expressing N-terminal HA-tagged ubiquitin assessed as stabilization of HMW-Ub proteins at 25 uM after 2 hrs by Western blot analysis; assay type: cell-based
Homo sapiens [10] = species: Homo sapiens; experiment: Inhibition of deubiquitinase in HEK293T cells expressing N-terminal HA-tagged ubiquitin assessed as stabilization of HMW-Ub proteins at 30 uM after 2 hrs by Western blot analysis; assay type: cell-based
How it was run: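 Lysate of HEK 293T cells expressing HA-ubiquitin, incubated with inhibitor or DMSO vehicle at 37 °C for up to 2 h. Reactions quenched with reducing Laemmli buffer. Remaining high-molecular-weight ubiquitinated proteins assessed by SDS-PAGE and anti-HA immunoblot, relative to DMSO control at time 0. Duplicate runs.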

Homo sapiens [11] = species: Homo sapiens; experiment: Inhibition of deubiquitinase in HEK293T cells expressing N-terminal HA-tagged ubiquitin assessed as stabilization of HMW-Ub proteins at 100 uM after 2 hrs by Western blot analysis; assay type: cell-based
Homo sapiens [12] = species: Homo sapiens; experiment: Inhibition of deubiquitinase in HEK293T cells expressing N-terminal HA-tagged ubiquitin assessed as stabilization of HMW-Ub proteins by measuring half life at 500 uM after 2 hrs by Western blot analysis; assay type: cell-based
Homo sapiens [13] = species: Homo sapiens; experiment: Inhibition of deubiquitinase in HEK293T cells expressing N-terminal HA-tagged ubiquitin assessed as stabilization of HMW-Ub proteins by measuring half life at 250 uM after 2 hrs by Western blot analysis; assay type: cell-based
[14] = biological target: Ubiquitin carboxyl-terminal hydrolase 9X (Homo sapiens) (UniProt Q93008); experiment: Inhibition of recombinant human N-terminal His6-tagged USP9x assessed as association constant using Cy5-UbVME as substrate preincubated for 15 mins followed by substrate addition and measured after 7 mins by fluorescence assay
Homo sapiens [15] = species: Homo sapiens; experiment: Inhibition of deubiquitinase in HEK293T cells expressing N-terminal HA-tagged ubiquitin assessed as stabilization of HMW-Ub proteins at 1 uM after 2 hrs by Western blot analysis; assay type: cell-based
MCF7 = experiment: Cytotoxicity against human MCF7 cells assessed as decrease in cell viability treated every 24 hrs measured after 72 hrs by alamar blue assay; assay type: functional, cell-based
How it was run: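 MCF7 or B16/F10 cells dosed with compound every 24 h. Viable cells were quantified with Alamar Blue after 72 h.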

## NCc1ccc(OC(=O)Oc2ccc(Br)cc2)cc1
[1]
  EC50: 30 µM
[2]
  EC50: 40 µM
[3]
  EC50: < 50 µM
[4]
  K: 8 M⁻¹ s⁻¹
[5]
  K: 6 M⁻¹ s⁻¹
Papain (Carica papaya)
  inhibition: inactive
[6]
  inhibition: inactive
[7]
  inhibition: inactive
K562
  inhibition: Active
[8]
  inhibition: Active
Ficin (Ficus carica)
  inhibition: inactive

## CCC[C@H](NC(=O)/C(C#N)=C/c1cccc(Br)n1)c1ccccc1
[4]
  K: 66 M⁻¹ s⁻¹
[5]
  K: 50 M⁻¹ s⁻¹

## NCc1ccc(OC(=O)Nc2ccccc2)cc1
[1]
  EC50: > 150 µM

## NCc1ccc(NC(=O)Oc2ccccc2)cc1
[1]
  EC50: > 150 µM

## CC(C)(C)OC(=O)NCc1ccc(OC(=O)Oc2ccc3ccccc3c2)cc1
[1]
  EC50: > 150 µM

## O=C(Oc1ccccc1)Oc1ccc(CNCc2ccc(Cl)cc2)cc1
[1]
  EC50: 300 µM

## Cc1ccc(/C=C2\CNC/C(=C\c3ccc(C)cc3)C2=O)cc1
Homo sapiens [9]
  inhibition: Active

## Cc1cc(C(=O)CN2CCCC2)c(C)n1-c1ccc(F)cc1
Homo sapiens [10]
  inhibition: Active

## CC(C)(C)OC(=O)NCc1ccc(OC(=O)Oc2ccccc2)cc1
[1]
  EC50: > 150 µM

## CC(C)(C)CNCc1ccc(OC(=O)Oc2ccc3ccccc3c2)cc1
[1]
  EC50: 30 µM
[4]
  K: 21 M⁻¹ s⁻¹
[5]
  K: inactive

## Cc1ccc(OC(=O)Oc2cccc(C)c2)cc1
[1]
  EC50: > 150 µM

## O=C1/C(=C/c2ccc([N+](=O)[O-])cc2)CS(=O)(=O)C/C1=C\c1ccc([N+](=O)[O-])cc1
Homo sapiens [11]
  inhibition: Active

## CC(C)CNCc1ccc(OC(=O)Oc2ccc3ccccc3c2)cc1
[1]
  EC50: 70 µM

## NCc1ccc(OC(=O)Oc2ccccc2)cc1
Homo sapiens [12]
  T1/2: > 0.5 h
[1]
  EC50: 210 µM
[2]
  EC50: 250 µM

## NCc1ccc(OC(=O)Oc2ccc(Cl)cc2)cc1
[1]
  EC50: 30 µM
[2]
  EC50: 50 µM
Homo sapiens [13]
  T1/2: > 6 h
[3]
  EC50: < 50 µM
[4]
  K: 13 M⁻¹ s⁻¹
[5]
  K: 18 M⁻¹ s⁻¹
Papain (Carica papaya)
  inhibition: inactive
[6]
  inhibition: inactive
[7]
  inhibition: inactive
K562
  inhibition: Active
[8]
  inhibition: Active
Ficin (Ficus carica)
  inhibition: inactive

## NCc1ccc(OC(=O)Oc2ccccc2Cl)cc1
[1]
  EC50: 60 µM

## CC(C)COC(=O)Oc1ccc(CN)cc1
[1]
  EC50: > 500 µM

## NCc1ccc(OC(=O)Cc2ccccc2)cc1
[1]
  EC50: > 150 µM

## COc1ccc(OC(=O)Oc2ccc(CN)cc2)cc1
[1]
  EC50: 260 µM

## COc1ccc(OC(=O)Oc2cccc(OC)c2)cc1
[1]
  EC50: > 150 µM

## S=C=NCCc1ccccc1
[14]
  K: 150 M⁻¹ s⁻¹

## CC(C)(C)OC(=O)NCc1ccc(OC(=O)Oc2ccc(Cl)cc2)cc1
[1]
  EC50: > 150 µM

## CC(C)C[C@H](NC(=O)[C@H](Cc1ccccc1)NC(=O)c1cnccn1)B(O)O
Homo sapiens [15]
  inhibition: inactive

## NCc1ccc(OC(=O)Oc2ccc(F)cc2)cc1
[1]
  EC50: 300 µM

## Oc1ccc2ccccc2c1
MCF7
  Activity: inactive

## Cc1ccc(OC(=O)Oc2ccc(CN)cc2)cc1
[1]
  EC50: 250 µM

## NCc1ccc(O)cc1
MCF7
  Activity: inactive

## O=C(Oc1ccccc1)Oc1ccccc1
[1]
  EC50: > 150 µM

## NCc1ccc(OC(=O)Oc2cccc3ccccc23)cc1
[1]
  EC50: 40 µM
[3]
  EC50: < 50 µM
[4]
  K: inactive
[5]
  K: 17 M⁻¹ s⁻¹
Papain (Carica papaya)
  inhibition: inactive
[7]
  inhibition: inactive
K562
  inhibition: Active
[8]
  inhibition: Active
Ficin (Ficus carica)
  inhibition: inactive

## C=CC(=O)N1C/C(=C\c2ccc([N+](=O)[O-])cc2)C(=O)/C(=C/c2ccc([N+](=O)[O-])cc2)C1
[5]
  K: 140 M⁻¹ s⁻¹

## N#CSc1cc(SC#N)c(N)nc1N
[5]
  K: 90 M⁻¹ s⁻¹

## NCc1ccc(CC(=O)Oc2ccccc2)cc1
[1]
  EC50: > 150 µM
